Screens from PubChem.
PTEN del growth = growth suppressors of cells with PTEN tumor suppressor deletion | HCT116 PTEN-null viability, CellTiter-Glo, 60 h; active compounds read low | viability, % at 10 µM | actives 1.2% (n = 140,000) | AID 827;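 active = viability at or below a set limit, 4 SD under the median of all tested compounds, cut at about 3.7% in these data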;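 also: PTEN knockout HCT116 line with beta catenin targeted HCT116 as companion control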
Lung fibro prol = blocks proliferation of human lung fibroblasts | LL 47 human lung fibroblast viability, ATP luminescence; active compounds read low | viability, % at 10 µM | actives 1.1% (n = 85,000) | AID 719;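 active = viability at or below 50% in the single dose screen; inactive = viability above 50%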;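 also: compound exposure lasted 72 h before the ATP readout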
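Signal: luminescent ATP detection, CellTiter-Glo; assay system: LL 47 human lung fibroblasts; input: 1,150 cells/well; incubation: overnight cell rest, 72 h compound treatment at 37 °C; measure: % viability versus median cells-only luminescence; medium: IMEM growth medium with 15% fetal bovine serum; dosing: compound addition at 0.1% DMSO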
HUVEC inhibit = inhibitors of human endothelial cell proliferation; AID 648; actives 1.1% (n = 86,000); viability, % at 10 µM (by protocol); HUVEC proliferation, CellTiter-Glo luminescence, 72 h; active compounds read low;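 active = viability at or below 30%; inactive = viability above 30%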
H69AR inhibit = blocks growth of human H69AR lung tumor cells; H69AR lung tumor viability, ATP luminescence, 72 h; active compounds read low; viability, % at 10 µM; actives 6% (n = 85,000);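 active = viability at or below 40%; inactive = viability above 40%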;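 also: multidrug resistant small cell line overexpressing MRP-1 efflux transporter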
bCat KO growth = beta-catenin-lacking colon tumor cell growth suppression | HCT116 beta-catenin knockout viability, CellTiter-Glo, 60 h; active compounds read low | actives 1.5% (n = 140,000) | viability, % at 10 µM;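 active = viability at or under a set limit, the compound median less 4 SD, cut at about 6% in these data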
A number is an active result; – = inactive; · = no result given. The entries come from a sample that favours hits as a whole.

SMILES | PTEN del growth | Lung fibro prol | HUVEC inhibit | H69AR inhibit | bCat KO growth
CC1CN(S(=O)(=O)c2cccc(C(=O)OCC(=O)Nc3ccc4c(c3)OCO4)c2)CC(C)O1 (centres undefined) | – | – | – | 1.0 | –
Cc1oc2c(C)c(O)ccc2c(=O)c1-c1ccc2ccccc2n1 | – | · | · | · | –
COc1ccc(CCC(=O)Nc2ccccc2C(F)(F)F)cc1 | – | · | · | · | –
COc1ccc(NCc2ccc([N+](=O)[O-])s2)cc1 | – | · | · | · | –
CN1CCN(c2ccc(Cl)cc2NC(=O)c2cccc(S(=O)(=O)N(C)C)c2)CC1 | – | – | – | 25.6 | –
N#C/C(=C/c1ccc(-c2ccc(S(N)(=O)=O)cc2)o1)c1nc2ccccc2s1 | 1.8 | · | · | · | 1.5
Cc1cc(OC(C)C)nc(NCc2ccccc2)n1 | – | – | – | – | –
CN(C)CCCn1c(SCC(=O)Nc2sc3c(c2C#N)CCCC3)nnc1-c1ccncc1 | – | · | · | · | –
Cc1nc([N+](=O)[O-])c(Br)n1CC(=O)c1ccc2ccccc2c1 | – | – | – | 0.4 | –
COc1ccc(/C=C/C(=O)c2ccc(Cl)s2)cc1O | – | · | · | · | 3.4
O=C(CCSc1nc(-c2ccc3c(c2)OCO3)cc(C(F)(F)F)n1)NCc1ccccc1 | – | – | – | 23 | –
Cc1cc(-n2c(SCC(=O)NCc3cccs3)nc3n[nH]c(C)c3c2=N)ccc1Cl | · | – | – | 24 | –
COc1ccccc1NC(=O)c1oc2ccccc2c1NC(=O)c1cc(OC)c(OC)c(OC)c1 | · | – | – | 22.1 | ·
CCOc1ccc(NS(=O)(=O)c2ccc(OCC)c3ncccc23)cc1 | – | – | – | 16 | –
Cc1nc(S(=O)(=O)N(C)c2ccccc2)c(C#N)c(C)c1Cl | – | 39.4 | – | 4.2 | 3.3
CCOC(=O)c1c(C)[nH]c(C(=O)CSc2nnc(-c3cccs3)n2Cc2ccccc2)c1C | – | – | – | 4.9 | –
CN1CCN(c2ccc(Cl)cc2NC(=O)c2nn(-c3ccccc3)c(=O)c3ccccc23)CC1 | – | – | – | 4.9 | –
N#CC1=C(N)Oc2cc(O)ccc2C1c1ccncc1 (centres undefined) | – | – | – | – | –
COC(=O)c1sc(NC(=O)c2cnccn2)c(C(=O)OC)c1C | · | – | – | 39.6 | ·
CC(C)(C)c1ccc(C(=O)CCCSC2=C(C#N)C(c3ccco3)C3=C(CCCC3=O)N2)cc1 (centres undefined) | – | – | – | – | –
COc1cccc(C2=CC(c3cc(OC)ccc3OC)n3nnnc3N2)c1 (centres undefined) | – | – | – | 5.4 | –
CCCOc1ccc(C2/C(=C(\O)c3c(C)[nH]c(C(=O)OC)c3C)C(=O)C(=O)N2CCN(C)C)cc1 (centres undefined) | – | – | – | – | –
COC(=O)CC/C(O)=C1\C(=O)CC(C)(C)CC1=Nc1ccccc1OC | – | – | – | 29 | –
COc1ccc(OC)c(Nc2nc3nonc3nc2N2CCCC(C)C2)c1 (centres undefined) | – | · | · | · | –
CCOc1ccccc1C1CC(=O)Nc2cc3c(cc21)OCO3 (centres undefined) | – | · | · | · | –
SMILES | PTEN del growth | Lung fibro prol | HUVEC inhibit | H69AR inhibit | bCat KO growth
COc1cc(-c2nnn(CC(=O)N3CCOCC3)n2)cc(OC)c1OC | – | – | – | – | –
COc1ccc(S(=O)(=O)Oc2ccc3c(c2)O/C(=C\c2cccnc2)C3=O)cc1 | – | – | – | 17 | –
Cc1cccc(C)c1NS(=O)(=O)c1ccc2c(c1)C(=O)c1ccccc1C2=O | – | · | · | · | –
COc1ccc(NC(=O)CSc2nc(C)c3c(c2C#N)CCCC3)cc1 | – | – | – | – | –
O=C(CSc1nc2ccccc2s1)N1CCCCC1 | – | – | – | – | –
CCOC(=O)N1CCC(N2CCN(S(=O)(=O)c3ccc4ccccc4c3)CC2)CC1 | – | · | · | · | –
CCN1CCN(c2ncc(C(=O)N3CCN(c4ccccc4OC)CC3)c3ccccc23)CC1 | · | – | – | – | ·
COCc1nnc(NC(=O)c2ccccc2[N+](=O)[O-])s1 | – | · | · | · | –
CC(=O)NC1=C(NC2CCS(=O)(=O)C2)C(=O)c2ccccc2C1=O (centres undefined) | – | · | · | · | –
FC(F)(F)c1nnc(-c2ccccc2)nc1Sc1ccccc1 | 1.3 | · | · | · | 1.6
COc1ccc(-n2cnc3cc(NS(=O)(=O)c4ccccc4)ccc32)cc1 | – | – | – | – | –
COc1cc(OC)c2nc(C)c3c(c2c1)N(c1ccc(O)cc1)CC3 | – | · | · | · | 4.5
CCOc1ccc2nc(NC(=O)C3CCCN(S(=O)(=O)c4cccs4)C3)sc2c1 (centres undefined) | – | – | – | – | –
Cc1ccc(C2CC(=O)Nc3cc4c(cc32)OCCO4)s1 (centres undefined) | – | – | – | – | –
CN1/C(=C\C(=O)c2cccs2)Sc2ccccc21 | – | – | – | 39.8 | –
CN(C)c1ccc(CNc2ccc3c(c2)ncn3C)cc1 | – | – | – | 5.2 | –
COc1cccc(OCC(=O)Nc2c(C(=O)Nc3ccc(OC)cc3OC)oc3ccccc23)c1 | · | – | – | 20.6 | ·
COc1ccc2cc3cc(C(=O)NCc4ccco4)oc3nc2c1 | – | – | – | – | –
Cc1ccc(N2C(=O)c3ccc(C(=O)N4CCOCC4)cc3C2=O)cc1C | – | – | – | – | –
CCOC(=O)C1C(=O)C=C(c2ccc(Br)cc2)CC1c1ccco1 (centres undefined) | – | – | – | 28 | –
O=C(CNc1ccc2ccccc2c1)N/N=C/C=C/c1cccc([N+](=O)[O-])c1 | – | · | · | · | –
O=Cc1c(N2CCCCCC2)nc2ccccn2c1=O | – | – | – | – | –
CCc1cc(-c2[nH]ncc2-c2ccc3c(c2)OCO3)c(O)cc1O | – | – | 9.7 | – | –
CCCS(=O)(=O)c1c(S(=O)(=O)CCC)c2cnccn2c1C(=O)c1ccc(Cl)cc1 | – | – | – | – | –
Cc1c(O)c2c3c(cccc3c1O)C(=O)N(c1ccccc1)C2=O | – | · | · | · | –
SMILES | PTEN del growth | Lung fibro prol | HUVEC inhibit | H69AR inhibit | bCat KO growth
COc1ccc(Nc2ccc3c(c2)=NC2(CCCCC2)[N+]=3[O-])cc1 | 1.2 | · | · | · | 1.1
O=C(c1coc(=O)c(Br)c1)N1CCCc2ccccc21 | – | – | – | -0.6 | –
CN1CCN(CC(=O)N2CCn3c4c(c5cc(C6CCCCC6)ccc53)CCCC42)CC1 (centres undefined) | 1.6 | 1.9 | 2.7 | 1.1 | 1.3
Cc1nn(C(=O)c2ccco2)c(C)c1CN1C(=O)c2ccccc2C1=O | – | – | – | – | –
CC(=O)N(C)C1=C(N2CCOCC2)C(=O)c2ccccc2C1=O | 0.8 | · | · | · | 0.7
CCN=C1SC(C(=O)Nc2ccccc2)CC(=O)N1CC (centres undefined) | – | – | – | – | –
Cc1ccccc1CS(=O)(=O)c1nnc([C@H](CC(C)C)NC(=O)OC(C)(C)C)o1 | – | 3.9 | – | – | –
O=c1[nH]c(N/N=C/c2ccccc2Br)nnc1-c1ccccc1 | – | · | · | · | –
